# Key:
# Format in all cases: protein-complex assay
# [1] = molecular target: GABA-A receptor; alpha-1/beta-3/gamma-2 (Homo sapiens) (UniProt P14867+P18507+P28472); experiment: It is the ratio of Ki value for alpha-1-beta-3-gamma-2 to that of alpha-5-beta-3-gamma-2
# [2] = molecular target: T1, GABA-A receptor; alpha-1/beta-3/gamma-2 (Homo sapiens, UniProt P14867+P18507+P28472); experiment: Binding affinity against alpha-1-beta-3-gamma-2 GABAA/BzR receptor subtype.
# T1 sequence (P14867 whole entry): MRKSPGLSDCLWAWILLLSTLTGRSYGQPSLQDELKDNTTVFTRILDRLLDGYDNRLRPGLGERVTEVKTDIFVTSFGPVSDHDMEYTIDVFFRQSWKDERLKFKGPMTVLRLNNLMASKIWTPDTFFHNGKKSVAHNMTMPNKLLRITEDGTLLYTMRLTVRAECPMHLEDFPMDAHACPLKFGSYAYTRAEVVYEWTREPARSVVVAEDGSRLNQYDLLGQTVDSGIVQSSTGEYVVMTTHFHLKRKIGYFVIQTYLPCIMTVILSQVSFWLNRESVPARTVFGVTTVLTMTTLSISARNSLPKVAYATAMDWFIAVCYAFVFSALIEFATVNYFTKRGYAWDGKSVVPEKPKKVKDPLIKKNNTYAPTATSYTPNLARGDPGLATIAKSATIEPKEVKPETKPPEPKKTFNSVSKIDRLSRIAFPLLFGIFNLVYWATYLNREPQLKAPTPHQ
# T1 sequence (P18507 whole entry): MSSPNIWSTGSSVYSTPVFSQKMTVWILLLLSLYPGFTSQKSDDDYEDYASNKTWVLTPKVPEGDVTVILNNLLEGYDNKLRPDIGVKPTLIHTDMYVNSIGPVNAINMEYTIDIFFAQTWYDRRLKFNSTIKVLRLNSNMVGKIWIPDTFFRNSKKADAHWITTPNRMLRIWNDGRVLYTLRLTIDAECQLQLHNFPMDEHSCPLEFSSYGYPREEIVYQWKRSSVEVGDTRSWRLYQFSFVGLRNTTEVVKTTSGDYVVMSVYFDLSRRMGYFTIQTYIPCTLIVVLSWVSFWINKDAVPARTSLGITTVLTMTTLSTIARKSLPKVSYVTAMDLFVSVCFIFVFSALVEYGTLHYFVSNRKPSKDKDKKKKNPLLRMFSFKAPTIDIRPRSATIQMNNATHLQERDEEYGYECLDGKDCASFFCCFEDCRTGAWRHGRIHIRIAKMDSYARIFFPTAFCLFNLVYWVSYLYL
# T1 sequence (P28472 whole entry): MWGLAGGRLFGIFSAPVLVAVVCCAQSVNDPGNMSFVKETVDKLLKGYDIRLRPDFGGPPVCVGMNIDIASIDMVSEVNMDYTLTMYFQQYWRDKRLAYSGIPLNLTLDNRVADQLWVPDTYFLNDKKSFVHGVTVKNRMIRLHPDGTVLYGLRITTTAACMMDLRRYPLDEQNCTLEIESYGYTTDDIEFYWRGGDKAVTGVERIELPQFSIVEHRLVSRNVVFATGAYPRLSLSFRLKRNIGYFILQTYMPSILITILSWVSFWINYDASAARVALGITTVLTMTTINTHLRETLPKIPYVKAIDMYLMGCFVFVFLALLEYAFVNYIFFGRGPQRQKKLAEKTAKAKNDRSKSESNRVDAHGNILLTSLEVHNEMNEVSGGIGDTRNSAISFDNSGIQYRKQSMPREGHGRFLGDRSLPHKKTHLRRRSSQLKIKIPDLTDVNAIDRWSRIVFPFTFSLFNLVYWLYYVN
# [3] = molecular target: T2, GABA-A receptor; alpha-2/beta-3/gamma-2 (Homo sapiens, UniProt P18507+P28472+P47869); experiment: Binding affinity tested against alpha-2-beta-3-gamma-2 GABAA/BzR receptor subtype.
# T2 sequence (P18507 whole entry): T1 sequence (P18507 whole entry)
# T2 sequence (P28472 whole entry): T1 sequence (P28472 whole entry)
# T2 sequence (P47869 whole entry): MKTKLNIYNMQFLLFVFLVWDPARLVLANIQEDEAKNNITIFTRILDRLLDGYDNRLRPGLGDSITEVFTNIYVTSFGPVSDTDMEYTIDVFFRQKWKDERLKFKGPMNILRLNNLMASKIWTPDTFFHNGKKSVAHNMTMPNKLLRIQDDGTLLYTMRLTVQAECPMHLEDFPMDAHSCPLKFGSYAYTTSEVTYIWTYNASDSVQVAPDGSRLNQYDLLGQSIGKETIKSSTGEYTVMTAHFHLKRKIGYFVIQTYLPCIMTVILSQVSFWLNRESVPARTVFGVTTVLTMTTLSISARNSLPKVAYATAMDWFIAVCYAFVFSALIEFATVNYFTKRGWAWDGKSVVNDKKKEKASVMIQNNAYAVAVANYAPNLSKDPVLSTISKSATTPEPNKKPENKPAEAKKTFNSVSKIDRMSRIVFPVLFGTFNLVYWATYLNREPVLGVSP
# [4] = molecular target: T3, GABA-A receptor; alpha-5/beta-3/gamma-2 (Homo sapiens, UniProt P18507+P28472+P31644); experiment: Binding affinity for Gamma-aminobutyric acid A receptor alpha-5-beta-3-gamma-2
# T3 sequence (P18507 whole entry): T1 sequence (P18507 whole entry)
# T3 sequence (P28472 whole entry): T1 sequence (P28472 whole entry)
# T3 sequence (P31644 whole entry): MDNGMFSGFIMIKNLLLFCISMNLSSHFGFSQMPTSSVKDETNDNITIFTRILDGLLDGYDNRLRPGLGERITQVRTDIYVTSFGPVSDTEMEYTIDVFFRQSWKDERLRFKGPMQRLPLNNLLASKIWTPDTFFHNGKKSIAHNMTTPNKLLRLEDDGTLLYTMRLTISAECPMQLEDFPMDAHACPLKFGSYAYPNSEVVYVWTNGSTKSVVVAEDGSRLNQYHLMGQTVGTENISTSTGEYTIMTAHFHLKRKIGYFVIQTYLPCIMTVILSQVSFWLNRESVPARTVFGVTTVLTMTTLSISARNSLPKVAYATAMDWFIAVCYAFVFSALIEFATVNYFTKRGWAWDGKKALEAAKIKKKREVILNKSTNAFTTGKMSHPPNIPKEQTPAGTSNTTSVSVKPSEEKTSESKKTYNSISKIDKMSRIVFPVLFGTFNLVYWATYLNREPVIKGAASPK
# [5] = molecular target: GABA-A receptor; alpha-6/beta-3/gamma-2 (Homo sapiens, UniProt P18507+P28472+Q16445); experiment: Binding affinity against Gamma-aminobutyric acid A receptor alpha-6-beta-3-gamma-2
# Chain of GABA-A receptor; alpha-6/beta-3/gamma-2 (Q16445 whole entry, one chain of several): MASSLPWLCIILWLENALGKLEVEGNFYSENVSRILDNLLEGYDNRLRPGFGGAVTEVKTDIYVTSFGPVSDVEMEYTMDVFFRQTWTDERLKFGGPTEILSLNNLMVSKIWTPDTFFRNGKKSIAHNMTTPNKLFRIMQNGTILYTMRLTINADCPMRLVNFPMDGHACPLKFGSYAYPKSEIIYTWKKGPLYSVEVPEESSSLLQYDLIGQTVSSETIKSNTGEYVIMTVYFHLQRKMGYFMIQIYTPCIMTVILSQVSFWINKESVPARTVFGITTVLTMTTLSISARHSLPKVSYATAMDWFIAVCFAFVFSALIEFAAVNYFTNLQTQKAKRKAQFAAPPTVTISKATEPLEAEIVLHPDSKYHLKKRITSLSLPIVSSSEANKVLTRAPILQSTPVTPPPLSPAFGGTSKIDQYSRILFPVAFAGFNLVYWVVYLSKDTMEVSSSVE
# How it was run: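 Cells scraped into PBS, spun at 3000g, resuspended in 10 mM KH₂PO₄/100 mM KCl pH 7.4. Nonspecific binding with 10⁻⁵ M diazepam; 1 h to equilibrium at 4 °C; filtration, ice-cold buffer wash, scintillation counting.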
# [6] = molecular target: T4, GABA-A receptor; alpha-3/beta-3/gamma-2 (Homo sapiens, UniProt P18507+P28472+P34903); experiment: Binding affinity against alpha-3-beta-3-gamma-2 GABAA/BzR receptor subtype.
# T4 sequence (P18507 whole entry): T1 sequence (P18507 whole entry)
# T4 sequence (P28472 whole entry): T1 sequence (P28472 whole entry)
# T4 sequence (P34903 whole entry): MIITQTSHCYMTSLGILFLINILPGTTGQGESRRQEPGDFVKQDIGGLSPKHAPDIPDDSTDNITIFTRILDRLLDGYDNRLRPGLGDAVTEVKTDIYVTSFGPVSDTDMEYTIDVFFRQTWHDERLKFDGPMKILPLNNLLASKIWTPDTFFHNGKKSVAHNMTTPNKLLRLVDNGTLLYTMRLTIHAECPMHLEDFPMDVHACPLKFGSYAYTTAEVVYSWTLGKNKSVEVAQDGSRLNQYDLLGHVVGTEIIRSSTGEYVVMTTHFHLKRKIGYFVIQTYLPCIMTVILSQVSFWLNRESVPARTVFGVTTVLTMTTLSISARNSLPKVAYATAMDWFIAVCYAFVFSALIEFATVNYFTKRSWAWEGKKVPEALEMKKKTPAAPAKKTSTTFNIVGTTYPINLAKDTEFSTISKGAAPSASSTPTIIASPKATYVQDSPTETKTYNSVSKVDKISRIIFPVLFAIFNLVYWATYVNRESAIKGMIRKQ
SMILES,Ratio [1],Ki [2],Ki [3],Ki [4],Ki [5],Ki [6]
CN1Cc2c(C(=O)OC(C)(C)C)ncn2-c2ccc(C#CC[Si](C)(C)C)cc2C1=O,12,0.275 µM,0.387 µM,0.023 µM,0.301 µM,0.337 µM
CCOC(=O)c1ncn2c1[C@@H]1CCCN1C(=O)c1cc(OC)ccc1-2,108,0.0485 µM,0.0274 µM,0.00045 µM,0.0832 µM,0.0275 µM
CN1Cc2c(C(=O)OCC3CC3)ncn2-c2ccc(Cl)cc2C1=O,1.7,0.0164 µM,0.0482 µM,0.0098 µM,0.168 µM,0.0425 µM
CCOC(=O)c1ncn2c1[C@@H]1CCN1C(=O)c1cc(C#C[Si](C)(C)C)ccc1-2,32,0.083 µM,0.06 µM,0.0026 µM,0.18 µM,0.048 µM
CCOC(=O)c1ncn2c1CN(C)C(=O)c1cc(C#N)ccc1-2,1.67,0.01 µM,0.045 µM,0.006 µM,> 1 µM,0.019 µM
CN1Cc2c(C(=O)OC(C)(C)C)ncn2-c2ccc(Cl)cc2C1=O,26.6,0.0173 µM,0.0216 µM,0.00065 µM,0.004 µM,0.0291 µM
CN1Cc2c(C(=O)OC(C)(C)C)ncn2-c2ccc([N+](=O)[O-])cc2C1=O,3.7,0.0128 µM,0.0498 µM,0.0035 µM,0.0225 µM,0.0302 µM
CCOC(=O)c1ncn2c1CN(C)C(=O)c1cc(OCC)ccc1-2,12.4,0.0112 µM,0.036 µM,0.00107 µM,0.0515 µM,0.0169 µM
CCCCCc1ncn2c1CN(C)C(=O)c1cc(Cl)ccc1-2,5.6,2.05 µM,2.9 µM,0.369 µM,0.96 µM,2.91 µM
C#Cc1ccc2c(c1)C(=O)N1CCC[C@H]1c1c(-c3nc(C(C)C)no3)ncn1-2,15,0.073 µM,0.085 µM,0.0048 µM,0.333 µM,0.097 µM
CCc1ccc2c(c1)C(=O)N(C)Cc1c(C(=O)OC(C)(C)C)ncn1-2,8.6,0.0148 µM,0.056 µM,0.00172 µM,0.0229 µM,0.0253 µM
C#Cc1ccc2c(c1)C(=O)N1CCC[C@H]1c1c(-c3nc(CC)no3)ncn1-2,36,0.086 µM,0.04 µM,0.0024 µM,0.15 µM,0.085 µM
COCc1ncn2c1CN(C)C(=O)c1cc(Cl)ccc1-2,> 7.7,> 0.3 µM,> 0.3 µM,0.0388 µM,> 0.3 µM,> 0.3 µM
CCCCC(=O)c1ncn2c1CN(C)C(=O)c1cc(Cl)ccc1-2,9.6,1.58 µM,2.86 µM,0.166 µM,2.93 µM,2.74 µM
C#Cc1ccc2c(c1)C(=O)N(C)Cc1c(C(=O)OCC)ncn1-2,58,0.0284 µM,0.0214 µM,0.00049 µM,0.0288 µM,0.0258 µM
CCOCc1ncn2c1CN(C)C(=O)c1cc(Cl)ccc1-2,> 3.6,> 0.3 µM,> 0.3 µM,0.0827 µM,> 0.3 µM,> 0.3 µM
CC(C)N(Cc1ncn2c1CN(C)C(=O)c1cc(Cl)ccc1-2)C(C)C,3.2,4.2 µM,12.6 µM,1.35 µM,8.6 µM,6.27 µM
CN1Cc2c(C(=O)OC(C)(C)C)ncn2-c2ccc(C#C[Si](C)(C)C)cc2C1=O,75.5,0.197 µM,0.143 µM,0.00261 µM,0.0586 µM,0.255 µM
C#Cc1ccc2c(c1)C(=O)N1CCC[C@H]1c1c(-c3nc(C)no3)ncn1-2,24,0.089 µM,0.07 µM,0.0037 µM,0.301 µM,0.091 µM
C#Cc1ccc2c(c1)C(=O)N1CC[C@H]1c1c(-c3nc(C(C)C)no3)ncn1-2,18,0.156 µM,0.088 µM,0.0085 µM,0.267 µM,0.122 µM
CCOC(=O)c1ncn2c1CN(C)C(=O)c1cc(CC)ccc1-2,13.6,0.0204 µM,0.027 µM,0.0015 µM,0.176 µM,0.0261 µM
CC(=O)c1ncn2c1CN(C)C(=O)c1cc(Cl)ccc1-2,6.7,17.5 µM,33.8 µM,2.61 µM,29.5 µM,22.1 µM
C#Cc1ccc2c(c1)C(=O)N1CC[C@H]1c1c(C(=O)OCC)ncn1-2,57,0.021 µM,0.012 µM,0.00037 µM,0.042 µM,0.01 µM
CCOC(=O)c1ncn2c1[C@@H]1CCCN1C(=O)c1cc(Br)ccc1-2,49,0.049 µM,0.029 µM,0.001 µM,0.046 µM,0.015 µM
